Bioassay records deposited in PubChem BioAssay by several laboratories.
EP2 modulator: EP2 receptor modulators, cAMP readout, primary screen, cell-based, HTRF cAMP, PGE2 stimulation; 260,000 compounds, 0.83% hits; EP2-expressing cells, cAMP HTRF FRET, PGE2 co-stimulation; Prostaglandin E2 receptor EP2 subtype (Homo sapiens), P43116; induction, % at 25 µM; AID 940, 2007;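 active = compounds whose cAMP rise, as percent of the full-agonist control response, exceeds 60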;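 note: rat C6 glioma line stably carrying human EP2 under a CMV promoter; the protocol text gives 20 µM as final concentration; 100% = response of wells given 1 µM PGE2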
NPY-Y2 PAM-ag: NPY-Y2 potentiators or agonists, primary screen, cell-based; Neuropeptide Y receptor type 2 (Homo sapiens), P49146; cells expressing NPY-Y2, potentiator/agonist read-out; activation, % at 3.6 µM; 220,000 compounds, 0.45% hits; AID 1359, 2008; in the data active = activation above about 27%;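 note: cells stimulated with NPY near EC25 plus isoproterenol at EC100; 0% = vehicle plus submaximal agonist and 100% = vehicle plus saturating agonist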
NPY Y2 blocker: NPY-Y2 receptor antagonists, primary screen, cell-based. inhibition, % at 2.7 µM. AID 793, 2007. Neuropeptide Y receptor type 2 (Homo sapiens), P49146. 140,000 compounds, 0.99% hits. NPY-Y2 expressing cells, antagonist mode; in the data active = inhibition above about 17%;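 note: 0% = vehicle with agonist challenge and 100% = reference antagonist with challenge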
NPY-Y1 antag: NPY-Y1 receptor antagonists, primary screen, cell-based. Neuropeptide Y receptor type 1 (Homo sapiens), P25929. HEK293-CNG Y1 cells, membrane potential fluorescence; NPY at EC95, then isoproterenol. inhibition, % at 3.6 µM. 200,000 compounds, 1% hits. AID 1040, 2008;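 active = inhibition above the campaign mean inhibition of all tested compounds plus 3 SD, cut at about 20% in these data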;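 note: 0% = DMSO wells given NPY plus isoproterenol and 100% = isoproterenol alone without NPY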
Target sequence (P25929 whole entry, looked up): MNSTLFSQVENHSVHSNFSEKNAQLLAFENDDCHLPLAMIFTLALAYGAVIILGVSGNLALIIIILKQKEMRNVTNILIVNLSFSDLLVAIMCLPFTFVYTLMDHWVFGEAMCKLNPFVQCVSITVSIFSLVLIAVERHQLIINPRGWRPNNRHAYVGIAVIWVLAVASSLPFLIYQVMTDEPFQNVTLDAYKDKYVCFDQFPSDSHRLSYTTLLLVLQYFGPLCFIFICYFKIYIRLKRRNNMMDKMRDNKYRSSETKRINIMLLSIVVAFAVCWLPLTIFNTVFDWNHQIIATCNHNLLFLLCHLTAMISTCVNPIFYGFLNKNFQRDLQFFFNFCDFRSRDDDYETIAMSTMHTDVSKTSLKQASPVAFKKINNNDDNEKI
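Material: HEK293 cells co-expressing NPY Y1 receptor and cyclic-nucleotide gated channel. Timing: compound incubation 1 h at room temperature, readout 45 min post-stimulation. Signal: fluorescence, membrane potential probe.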
NPY1 pot ag: NPY-Y1 receptor potentiators or agonists, primary screen, cell-based; NPY-Y1 expressing cells, potentiator/agonist activation; activation, % at 3.6 µM; 220,000 compounds, 0.37% hits; AID 1304, 2008; in the data active = activation above about 33%, passing the limit was not always enough;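 note: cells stimulated with NPY at EC10 then isoproterenol at EC100; 0% = low agonist plus stimulus and 100% = saturating agonist plus stimulus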
EP2 antag: human EP2 receptor antagonists, primary screen, TR-FRET cAMP, C6 glioma cells; Prostaglandin E2 receptor EP2 subtype (Homo sapiens), P43116; C6 glioma cells expressing human EP2; cells stimulated with saturating PGE2; inhibition, % at 25 µM; 260,000 compounds, 0.52% hits; AID 1422, 2008;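 active = percent inhibition above 40 after rounding to a whole number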;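 note: rat C6 glioma host cells with rolipram phosphodiesterase inhibitor present; the protocol text gives 20 µM as final concentration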
NPY-Y2 confirm: NPY-Y2 potentiators or agonists, confirmation, cell-based | 450 compounds, 20% hits | activation, % at 3.6 µM | shares compounds with NPY-Y2 PAM-ag | cell-based NPY-Y2 potentiator/agonist assay | AID 1539, 2009; in the data active = activation above about 33%
NPY-Y1 counter: NPY-Y1 potentiators or agonists, counter-screen for NPY-Y2 potentiator project, cell-based, fluorescence | shares compounds with NPY-Y2 PAM-ag | AID 1651, 2009 | 450 compounds, 20% hits | Y1 HEK293-CNG cells, membrane potential fluorescence | activation, % at 3.6 µM; in the data active = activation above about 45%;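 note: cells stimulated with submaximal NPY then isoproterenol with phosphodiesterase inhibitor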
NPY-Y1 agonist 2: NPY-Y1 direct agonists, selectivity assay for NPY-Y2 potentiator project, cell-based, fluorescence; shares compounds with NPY-Y2 PAM-ag; HEK293 Y1-CNGC, membrane potential fluorescence, agonism; activation, % at 3.6 µM; 450 compounds, 37% hits; AID 1702, 2009;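 active = activation above the mean of DMSO-only control wells plus 3 SD, cut at about 18% in these data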;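 note: cells stimulated with 1 µM isoproterenol plus the PDE inhibitor Ro 20-1724; 0% = isoproterenol with DMSO and no NPY and 100% = 40 nM NPY; Y1 agonists lower the membrane potential dye signal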
CNGC inhibitor: CNGC cAMP sensor activity inhibitors, counter-screen for NPY-Y2 potentiator project, cell-based, HEK293-CNG parental, membrane potential fluorescence; shares compounds with NPY-Y2 PAM-ag; isoproterenol cAMP; inhibition, % at 3.6 µM; 450 compounds, 32% hits; AID 1703, 2009;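 active = inhibition above the control-well mean plus 3 SD of those wells, cut at about 22% in these data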;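 note: 0% = DMSO with isoproterenol and 100% = DMSO without isoproterenol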
NPY-Y2 ag 2: NPY-Y2 direct agonists, counter-screen for NPY-Y2 potentiator project, cell-based, fluorescence; shares compounds with NPY-Y2 PAM-ag; activation, % at 3.6 µM; HEK293 Y2/CNGC cells, membrane potential fluorescence, agonist mode; 450 compounds, 56% hits;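 active = activation above the mean of solvent-only control wells plus 3 SD, cut at about 10% in these data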;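 note: cells stimulated by isoproterenol with no NPY added so direct agonism is tested; 0% = DMSO with isoproterenol alone and 100% = NPY at EC100 plus isoproterenol; agonism lowers probe fluorescence through less cAMP and CNG channel opening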
Active calls of the source: *; x = not tested or not shown. In the library only some 2.8% were active in any assay of this set; here they are far more common.

SMILES | EP2 modulator | NPY-Y2 PAM-ag | NPY Y2 blocker | NPY-Y1 antag | NPY1 pot ag | EP2 antag | NPY-Y2 confirm | NPY-Y1 counter | NPY-Y1 agonist 2 | CNGC inhibitor | NPY-Y2 ag 2
Cc1nn(CC(=O)OCC(=O)NC(C)c2ccccc2)c(C)c1[N+](=O)[O-] (centres undefined) | 26 | 92* | x | 5 | 18 | 5 | -8 | -1 | -7 | -1 | 7
FC(F)Oc1ccc(-c2csc(=Nc3cccnc3)n2CC2CCCO2)cc1 (centres undefined) | 21 | -6 | 8 | 9 | -3 | 14 | x | x | x | x | x
Cc1cc(C)c(NC(=O)c2cc3sccc3n2C)c(C)c1 | 23 | x | x | x | x | 5 | x | x | x | x | x
N#C/C(=N/Nc1ccc(OC(F)(F)F)cc1)C(N)=S | -34 | 46* | x | x | 27 | 12 | 13 | 1 | -10 | -2 | 23*
Cc1c(C(=O)OC2CCC(C)CC2)[nH]c2c1C(=O)CCC2 (centres undefined) | 4 | 5 | 1 | -5 | 8 | 8 | x | x | x | x | x
O=c1[nH]cc(COCC(F)CCl)c(=O)[nH]1 (centres undefined) | 20 | 93* | x | x | -6 | 7 | -3 | 2 | 3 | 10 | 7
Cc1ccc(C)c(Nc2nc(N)c3ccccc3n2)c1 | -33 | 36* | x | 0 | 21 | 15 | 64* | 82* | 44* | 58* | 55*
O=C(CNC(=O)c1cccs1)OCC(=O)c1ccc(Cl)c(Cl)c1 | -1 | x | x | x | x | 13 | x | x | x | x | x
Cc1ccc(NC2=Nc3ccccc3CS2)cc1 | 18 | 36* | 1 | 6 | 37 | 16 | 1 | -5 | 5 | 4 | 6
N#CC(c1ccc(F)cc1)c1ccc(C(=O)c2ccccc2)cc1 (centres undefined) | 2 | -5 | 5 | 2 | -27 | 9 | x | x | x | x | x
Cc1ccccc1NC(=O)CSc1nnc2n(CC(=O)N3CCCC3)c3ccccc3n12 | 3 | x | x | x | x | 9 | x | x | x | x | x
CCCn1c(SCC(=O)Nc2nnc(C)s2)nc2c1c(=O)n(C)c(=O)n2C | 17 | x | x | x | x | 10 | x | x | x | x | x
O=C1c2cccc3c(N4CCCCC4)ccc(c23)C(=O)N1c1ccccc1O | 15 | -13 | x | 1 | -14 | 4 | x | x | x | x | x
CCCC(=O)N1CCN(c2ccc(NC(=O)c3cc(OC)cc(OC)c3)cc2)CC1 | -18 | x | x | x | x | 16 | x | x | x | x | x
COC(=O)c1sc(NC(=O)c2c(F)cccc2F)c(C#N)c1C | -22 | 2 | x | -7 | 6 | 6 | x | x | x | x | x
COC(=O)c1ccccc1NC(=O)/C=C/c1ccco1 | 8 | 33* | -3 | -7 | 26 | 11 | 41* | 50* | 56* | 35* | 48*
CCc1ccc2[nH]c(=O)c(CN(CCCO)C(=O)c3cccc(F)c3)cc2c1 | -30 | x | x | x | x | 11 | x | x | x | x | x
